Experimental data taken from ChEMBL document CHEMBL1649081, “Arylpiperazines for management of benign prostatic hyperplasia: design, synthesis, quantitative structure-activity relationships, and pharmacokinetic studies” (J Med Chem, 2011).
Where “and” joins values, the source holds several entries; their conditions need not be identical. Equal values may be shown once. Calls of active or inactive are those of the source. No cut-off for these calls is given here.

Tests used:
[1] = (§1) […] in Sprague-Dawley rat model […] assessed as reduction in prostate weight at 10 mg/k, po administered daily for 21 days measured after 24 hrs post last dose; format: functional
Summary of the method: (§2)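 Adult mature Sprague-Dawley rats (n = 5) received an oral 10.0 mg/kg dose as a water/gum acacia suspension daily for 21 days. Controls received vehicle, and a reference antiandrogen served as positive control. At autopsy 24 h after the last dose, prostates were dissected and weighed.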

[2] = biological target: Estrogen receptor beta (Homo sapiens) (UniProt Q92731); test: Induction of ERbeta in human prostate cells at 10 umol relative to control; format: cell-based
Chain of Estrogen receptor beta (Homo sapiens) (Q92731 whole entry): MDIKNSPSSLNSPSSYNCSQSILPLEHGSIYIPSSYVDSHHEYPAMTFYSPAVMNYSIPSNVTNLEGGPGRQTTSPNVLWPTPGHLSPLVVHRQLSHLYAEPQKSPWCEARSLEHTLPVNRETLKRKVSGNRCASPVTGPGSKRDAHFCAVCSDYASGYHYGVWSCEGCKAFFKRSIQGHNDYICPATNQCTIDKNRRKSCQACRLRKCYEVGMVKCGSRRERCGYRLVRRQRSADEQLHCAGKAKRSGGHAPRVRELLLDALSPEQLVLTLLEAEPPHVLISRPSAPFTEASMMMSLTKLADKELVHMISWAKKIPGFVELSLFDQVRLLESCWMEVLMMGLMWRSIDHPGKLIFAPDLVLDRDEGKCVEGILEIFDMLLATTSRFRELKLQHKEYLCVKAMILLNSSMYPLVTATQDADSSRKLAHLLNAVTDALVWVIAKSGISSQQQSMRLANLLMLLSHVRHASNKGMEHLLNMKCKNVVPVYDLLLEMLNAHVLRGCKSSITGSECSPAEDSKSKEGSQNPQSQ
Summary of the method: (§3)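 ER-α and ER-β mRNA were measured by real-time PCR in two cell types: primary BPH-derived human stromal cells (passages 4-6; DMEM/Ham's F-12, 10% FCS) and LNCaP cells (RPMI-1640, 10% FCS, gelatin-coated). Cells at 80% confluence were treated with 10.0 μmol for 24 h, then total RNA was extracted. Results are fold change versus control, mean ± SE of three values.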

[3] = Cmax in Sprague-Dawley rat hypothalamus at 10 mg/kg, po administered as single dose after 1 hr; format: ADME, organism-based; parameters: dose 10 mg/kg, route oral
Summary of the method: (§4)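 Male Sprague-Dawley rats were fasted overnight (12-16 h) and given a single oral 10 mg/kg dose, n = 3 per time point. Animals were killed at intervals up to 24 h and serum, prostate and hypothalamus collected; hypothalamus was pooled from three rats. Analysis was by HPLC (0.01 M sodium acetate pH 6.0/acetonitrile 30:70; LLOQ 10 ng/mL), with noncompartmental parameters.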

[4] = Cmax in Sprague-Dawley rat serum at 10 mg/kg, po administered as single dose after 2 hrs; format: ADME, organism-based; parameters: dose 10 mg/kg, route oral; summary of the method: as §4
[5] = Cmax in Sprague-Dawley rat hypothalamus at 10 mg/kg, po administered as single dose after 2 hrs; format: ADME, organism-based; parameters: dose 10 mg/kg, route oral; summary of the method: as §4
[6] = Mean residence time in Sprague-Dawley rat serum at 10 mg/kg, po administered as single dose; format: ADME, organism-based; parameters: dose 10 mg/kg, route oral; summary of the method: as §4
[7] = Ratio of drug level in hypothalamus to prostate in Sprague-Dawley rat at 10 mg/kg, po administered as single dos; format: ADME, organism-based; parameters: dose 10 mg/kg, route oral; conditions: in vivo; summary of the method: as §4
[8] = Tmax in Sprague-Dawley rat prostate gland at 10 mg/kg, po administered as single dose after 1 hr; format: ADME, organism-based; parameters: dose 10 mg/kg, route oral; summary of the method: as §4
[9] = Tmax in Sprague-Dawley rat serum at 10 mg/kg, po administered as single dose after 1 hr; format: ADME, organism-based; parameters: dose 10 mg/kg, route oral; summary of the method: as §4
[10] = biological target: T1, Estrogen receptor (Homo sapiens) (UniProt P03372); test: Induction of ERalpha in human LNCAP cells at 10 umol relative to control; format: cell-based
T1 sequence (whole entry): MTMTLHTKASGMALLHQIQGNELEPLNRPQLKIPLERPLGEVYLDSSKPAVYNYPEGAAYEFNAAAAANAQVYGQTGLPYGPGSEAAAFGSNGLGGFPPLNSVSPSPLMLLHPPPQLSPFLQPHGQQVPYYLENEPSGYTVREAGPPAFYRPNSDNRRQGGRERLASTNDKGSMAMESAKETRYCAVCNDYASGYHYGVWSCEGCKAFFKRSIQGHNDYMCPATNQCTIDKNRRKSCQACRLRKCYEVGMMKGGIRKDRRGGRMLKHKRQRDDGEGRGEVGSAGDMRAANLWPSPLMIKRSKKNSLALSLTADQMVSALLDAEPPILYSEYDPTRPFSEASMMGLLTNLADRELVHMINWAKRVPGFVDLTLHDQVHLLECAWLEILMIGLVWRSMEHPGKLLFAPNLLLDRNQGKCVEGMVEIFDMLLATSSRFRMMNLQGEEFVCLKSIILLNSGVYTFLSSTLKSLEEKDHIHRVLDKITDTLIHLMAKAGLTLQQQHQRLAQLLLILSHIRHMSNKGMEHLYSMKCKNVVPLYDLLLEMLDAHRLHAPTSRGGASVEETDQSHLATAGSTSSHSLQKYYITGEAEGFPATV
Summary of the method: (§5)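 LNCaP cells were grown in RPMI-1640 with 10% FCS, penicillin and streptomycin on gelatin-coated plates to 80% confluence, then treated at 10.0 μmol for 24 h, with flutamide as comparator. Total RNA was extracted with Trireagent, and ER-α/ER-β mRNA was measured by real-time PCR. Results are fold change versus control, mean ± SE of three values.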

[11] = Ratio of drug level in serum to prostate in Sprague-Dawley rat at 10 mg/kg, po administered as single dos; format: ADME, organism-based, Prostate gland; parameters: dose 10 mg/kg, route oral; conditions: in vivo; summary of the method: as §4
Serum [12] = test: Clearance in Sprague-Dawley rat serum at 10 mg/kg, po administered as single dose; format: ADME, organism-based; parameters: dose 10 mg/kg, route oral; conditions: in vivo; summary of the method: as §4
[13] = AUC (0 to t) in Sprague-Dawley rat prostate gland at 10 mg/kg, po administered as single dose; format: ADME, organism-based; parameters: dose 10 mg/kg, route oral; conditions: in vivo; summary of the method: as §4
LNCaP [14] = test: Anticancer activity against human LNCAP cells assessed as change in PSA gene expression at 10 umol after 48 hrs by RT-PCR analysis relative to control; format: functional
Summary of the method: (§6)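 LNCaP cells (androgen-dependent human prostate cancer) were grown in RPMI-1640 with 10% FCS, 100 units/mL penicillin G and 100 μg/mL streptomycin on gelatin-coated plates. They were treated at 10 μmol for 48 h, with flutamide as positive control. PSA is reported as fold change relative to untreated control.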

[15] = Tmax in Sprague-Dawley rat prostate gland at 10 mg/kg, po administered as single dose after 2 hrs; format: ADME, organism-based; parameters: dose 10 mg/kg, route oral; summary of the method: as §4
[16] = Cmax in Sprague-Dawley rat serum at 10 mg/kg, po administered as single dose after 1 hr; format: ADME, organism-based; parameters: dose 10 mg/kg, route oral; summary of the method: as §4
[17] = biological target: T1, Estrogen receptor (Homo sapiens); test: Induction of ERalpha in human prostate cells at 10 umol relative to control; format: cell-based; summary of the method: as §3
LNCaP [18] = test: Anticancer activity against human LNCAP cells assessed as change in PSA gene expression at 10 umol after 48 hrs by RT-PCR analysis; format: functional; summary of the method: as §6
[19] = biological target: Estrogen receptor beta (Homo sapiens) (UniProt Q92731); test: Induction of ERbeta in human LNCAP cells at 10 umol relative to control; format: cell-based; summary of the method: as §5
[20] = Tmax in Sprague-Dawley rat hypothalamus at 10 mg/kg, po administered as single dose after 2 hrs; format: ADME, organism-based; parameters: dose 10 mg/kg, route oral; summary of the method: as §4
[21] = Tmax in Sprague-Dawley rat hypothalamus at 10 mg/kg, po administered as single dose after 1 hr; format: ADME, organism-based; parameters: dose 10 mg/kg, route oral; summary of the method: as §4
[22] = Mean residence time in Sprague-Dawley rat prostate gland at 10 mg/kg, po administered as single dose; format: ADME, organism-based; parameters: dose 10 mg/kg, route oral; summary of the method: as §4
[23] = Cmax in Sprague-Dawley rat prostate gland at 10 mg/kg, po administered as single dose after 2 hrs; format: ADME, organism-based; parameters: dose 10 mg/kg, route oral; summary of the method: as §4
[24] = Tmax in Sprague-Dawley rat serum at 10 mg/kg, po administered as single dose after 2 hrs; format: ADME, organism-based; parameters: dose 10 mg/kg, route oral; summary of the method: as §4
Hypothalamus = test: AUC (0 to t) in Sprague-Dawley rat hypothalamus at 10 mg/kg, po administered as single dose; format: ADME, organism-based; parameters: dose 10 mg/kg, route oral; conditions: in vivo; summary of the method: as §4
[25] = Mean residence time in Sprague-Dawley rat hypothalamus at 10 mg/kg, po administered as single dose; format: ADME, organism-based; parameters: dose 10 mg/kg, route oral; summary of the method: as §4
Serum [26] = test: AUC (0 to t) in Sprague-Dawley rat serum at 10 mg/kg, po administered as single dose; format: ADME, organism-based; parameters: dose 10 mg/kg, route oral; conditions: in vivo; summary of the method: as §4
[27] = Cmax in Sprague-Dawley rat prostate gland at 10 mg/kg, po administered as single dose after 1 hr; format: ADME, organism-based; parameters: dose 10 mg/kg, route oral; summary of the method: as §4
Cancer cell lines = test: as §1; format: functional; summary of the method: as §2

In the case of `O=C(c1ccc(C(F)(F)F)cc1)N1CCN(c2ccccn2)CC1`, the “inhibition (INH)” value [1] was 15%.

For `O=[N+]([O-])c1cc(C(F)(F)F)ccc1N1CCN(c2ccccn2)CC1`, the “inhibition (INH)” value [1] was 15%.

With `O=C(c1ccccc1)N1CCN(c2cccc(Cl)c2)CC1` the “inhibition (INH)” value [1] was 10%.

In the case of `O=C(c1ccccc1)N1CCN(c2cccc(C(F)(F)F)c2)CC1`, the “inhibition (INH)” value [1] was 15%.

With `O=C(c1ccc(C(F)(F)F)cc1)N1CCN(c2cccc(C(F)(F)F)c2)CC1` the “inhibition (INH)” value [1] was 15%.

In the case of `O=C(c1ccccc1)N1CCN(c2ncccn2)CC1`, the “inhibition (INH)” value [1] was 10%.

For `O=[N+]([O-])c1ccc(CN2CCN(c3ccccn3)CC2)cc1`, the “inhibition (INH)” value [1] was 15%.

In the case of `O=C(c1ccccc1[N+](=O)[O-])N1CCN(c2cccc(C(F)(F)F)c2)CC1`, the “inhibition (INH)” value [1] was 15%.

In the case of `O=C(c1ccccc1)N1CCN(c2ccccn2)CC1`, the “inhibition (INH)” value [1] was 10%.

With `O=C(c1ccccc1[N+](=O)[O-])N1CCN(c2ccccn2)CC1` the “inhibition (INH)” value [1] was 15%.

For `O=[N+]([O-])c1cc(C(F)(F)F)ccc1N1CCN(c2ccc(F)cc2)CC1`, the “inhibition (INH)” value [1] was 15%.

For `O=[N+]([O-])c1ccc(N2CCN(c3cccc(Cl)c3)CC2)c(C(F)(F)F)c1`, the “inhibition (INH)” value [1] was 15% and 24%.

For `O=[N+]([O-])c1ccc(CN2CCN(c3ncccn3)CC2)cc1`, the “inhibition (INH)” value [1] was 15% and 24%.

In the case of `O=[N+]([O-])c1cc(C(F)(F)F)ccc1N1CCN(c2cccc(C(F)(F)F)c2)CC1`, the “inhibition (INH)” value [1] was 15% and 24%.

`O=[N+]([O-])c1ccc(N2CCN(c3cccc(C(F)(F)F)c3)CC2)c(C(F)(F)F)c1` showed a fold change (FC) [2] of 6, a Cmax [3] of 99.5 ng/g and a Cmax [4] of 139 ng/mL. For the same molecule, the Cmax [5] was 124 ng/g, the MRT [6] was 6.97 h and the Ratio [7] was 0.35. It also gave a Tmax [8] of 1.5 h, a Tmax [9] of 0.5 h and a fold change (FC) [10] of 11. The Ratio [11] was 0.13, the CL (Serum [12]) was 0.17 mL/min/kg and the AUC [13] was 5650 ng·h/g. For the same molecule, the “fold change (FC)” value (LNCaP [14]) was 0.106, the Tmax [15] was 6 h and the Cmax [16] was 106 ng/mL. The fold change (FC) [17] was 3, the “inhibition (INH)” value (LNCaP [18]) was 90% and the fold change (FC) [19] was 16. The Tmax [20] was 2 h, the Tmax [21] was 1 h and the MRT [22] was 11 h. For the same molecule, the Cmax [23] was 365 ng/g, the Tmax [24] was 2 h and the “inhibition (INH)” value [1] was 15% and 24%. It also gave an AUC (Hypothalamus) of 2000 ng·h/g, an MRT [25] of 11.6 h and an AUC (Serum [26]) of 712 ng·h/mL. For the same molecule, the Cmax [27] was 442 ng/g.

In the case of `O=[N+]([O-])c1ccc(N2CCN(c3ncccn3)CC2)c(C(F)(F)F)c1`, the “inhibition (INH)” value [1] was 15% and 24%.

With `O=C(c1ccc(C(F)(F)F)cc1)N1CCN(c2cccc(Cl)c2)CC1` the “inhibition (INH)” value [1] was 10%.

With `O=[N+]([O-])c1cc(C(F)(F)F)ccc1N1CCN(c2cccc(Cl)c2)CC1` the “inhibition (INH)” value [1] was 15%.

In the case of `O=[N+]([O-])c1ccc(N2CCN(c3ccccn3)CC2)c(C(F)(F)F)c1`, the “inhibition (INH)” value [1] was 15% and 24%.

For `O=[N+]([O-])c1ccc(N2CCN(c3ccc(F)cc3)CC2)c(C(F)(F)F)c1`, the “inhibition (INH)” value [1] was 15% and 24%.

For `O=[N+]([O-])c1cc(C(F)(F)F)ccc1N1CCN(c2ncccn2)CC1`, the “inhibition (INH)” value [1] was 15% and 24%.

For `O=[N+]([O-])c1ccccc1N1CCN(c2cccc(Cl)c2)CC1`, the Activity (Cancer cell lines) was “inactive”.

In the case of `O=[N+]([O-])c1ccccc1N1CCN(c2ccccn2)CC1`, the “inhibition (INH)” value [1] was 15%.

For `O=[N+]([O-])c1ccccc1N1CCN(c2cccc(C(F)(F)F)c2)CC1`, the Activity (Cancer cell lines) was “inactive”.

With `O=[N+]([O-])c1ccc(CN2CCN(c3cccc(C(F)(F)F)c3)CC2)cc1` the “inhibition (INH)” value [1] was 15%.

For `O=[N+]([O-])c1ccc(N2CCN(c3ccccn3)CC2)cc1`, the “inhibition (INH)” value [1] was 15% and 24%.

For `O=[N+]([O-])c1ccc(CN2CCN(c3cccc(Cl)c3)CC2)cc1`, the “inhibition (INH)” value [1] was 15%.

With `CC(C)C(=O)Nc1ccc([N+](=O)[O-])c(C(F)(F)F)c1` [FLUTAMIDE] the fold change (FC) [10] was 11, the “fold change (FC)” value (LNCaP [14]) was 0.01 and the “inhibition (INH)” value (LNCaP [18]) was 99%. The fold change (FC) [19] was 14.
